eIF4E 4G PPI: eIF4E–eIF4G protein interaction inhibitors, primary screen, biochemical, uHTS, TR-FRET, eIF4GI fragment; Eukaryotic translation initiation factor 4E (Mus musculus) + Eukaryotic translation …; inhibition, % at 21.7 µM; TR-FRET eIF4E-eIF4GI(517-606) binding, 2 h; 0.37% of 220,000 active;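 also: 0% = full FRET control wells and 100% = background wells lacking eIF4GI fragment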
Target sequence (P63073 whole entry, looked up, the tested form may be a part): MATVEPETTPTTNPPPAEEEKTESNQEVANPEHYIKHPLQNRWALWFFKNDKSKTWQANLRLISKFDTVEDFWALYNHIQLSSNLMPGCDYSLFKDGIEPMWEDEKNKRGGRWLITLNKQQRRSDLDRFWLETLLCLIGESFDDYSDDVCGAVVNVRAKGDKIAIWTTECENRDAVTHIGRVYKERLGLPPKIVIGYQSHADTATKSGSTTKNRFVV
Target sequence (Q04637 whole entry, looked up, the tested form may be a part): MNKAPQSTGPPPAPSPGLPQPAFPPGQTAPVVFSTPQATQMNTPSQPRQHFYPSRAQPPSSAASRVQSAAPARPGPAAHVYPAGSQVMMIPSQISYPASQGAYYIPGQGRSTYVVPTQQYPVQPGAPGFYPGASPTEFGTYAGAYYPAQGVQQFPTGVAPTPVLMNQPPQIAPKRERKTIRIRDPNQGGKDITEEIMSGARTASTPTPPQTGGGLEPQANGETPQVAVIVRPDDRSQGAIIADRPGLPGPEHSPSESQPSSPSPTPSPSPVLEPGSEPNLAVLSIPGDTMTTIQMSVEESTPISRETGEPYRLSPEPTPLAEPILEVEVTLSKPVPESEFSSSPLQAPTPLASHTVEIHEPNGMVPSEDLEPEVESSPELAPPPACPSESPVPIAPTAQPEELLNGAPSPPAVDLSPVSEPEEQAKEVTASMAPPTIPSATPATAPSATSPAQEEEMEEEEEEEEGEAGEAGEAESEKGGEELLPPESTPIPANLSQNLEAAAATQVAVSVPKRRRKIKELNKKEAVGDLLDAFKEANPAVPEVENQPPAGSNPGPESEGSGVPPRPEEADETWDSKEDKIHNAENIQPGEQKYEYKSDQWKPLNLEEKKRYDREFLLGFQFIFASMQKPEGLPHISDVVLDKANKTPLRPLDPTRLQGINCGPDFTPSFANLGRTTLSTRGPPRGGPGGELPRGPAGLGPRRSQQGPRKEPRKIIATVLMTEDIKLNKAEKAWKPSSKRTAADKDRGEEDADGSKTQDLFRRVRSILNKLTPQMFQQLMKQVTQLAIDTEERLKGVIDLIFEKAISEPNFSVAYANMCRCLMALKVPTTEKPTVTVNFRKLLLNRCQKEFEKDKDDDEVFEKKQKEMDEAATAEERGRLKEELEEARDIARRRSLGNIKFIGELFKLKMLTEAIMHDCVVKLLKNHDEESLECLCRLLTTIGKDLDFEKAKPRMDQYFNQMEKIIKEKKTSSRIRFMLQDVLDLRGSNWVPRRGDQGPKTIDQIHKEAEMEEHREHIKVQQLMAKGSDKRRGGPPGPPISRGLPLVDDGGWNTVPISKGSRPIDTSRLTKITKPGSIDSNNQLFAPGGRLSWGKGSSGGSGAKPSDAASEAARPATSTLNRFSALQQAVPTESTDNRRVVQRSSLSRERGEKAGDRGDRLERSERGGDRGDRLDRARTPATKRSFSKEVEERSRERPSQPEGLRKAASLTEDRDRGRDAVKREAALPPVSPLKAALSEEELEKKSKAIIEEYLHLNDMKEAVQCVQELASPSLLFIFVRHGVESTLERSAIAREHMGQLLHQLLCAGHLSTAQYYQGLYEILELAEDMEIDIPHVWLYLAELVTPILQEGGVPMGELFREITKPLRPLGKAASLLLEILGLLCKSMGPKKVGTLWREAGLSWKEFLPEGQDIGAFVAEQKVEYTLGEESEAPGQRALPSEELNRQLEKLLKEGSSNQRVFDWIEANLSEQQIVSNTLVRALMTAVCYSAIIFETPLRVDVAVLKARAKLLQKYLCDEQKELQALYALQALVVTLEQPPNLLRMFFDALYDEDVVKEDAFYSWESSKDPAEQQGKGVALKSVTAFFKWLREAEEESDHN
TbMetRS inhib: T. brucei MetRS inhibitors, primary screen, biochemical, luminescence | methionyl-tRNA synthetase (Trypanosoma brucei brucei) | purified T. brucei MetRS, ATP depletion, Kinase-Glo luminescence | inhibition, % at 11.9 µM | 0.4% of 360,000 active;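 active = inhibition above a per-plate cutoff of the control wells' mean inhibition plus 3 SD, cut at about 5.5% in these data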;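 also: 0% = DMSO wells median and 100% = median of wells with control inhibitor compound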
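Material: T. brucei methionyl-tRNA synthetase, purified; reagent: substrates ATP, L-methionine and bulk Escherichia coli tRNA; dosing: 11.9 µM single point; timing: 15 min plus 2 h at 25 °C; detection: luminescence of leftover ATP; evaluation: % inhibition; control set: DMSO-only wells as low control; replicates: singlicate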
14-3-3 Bad PPI: inhibitors of 14-3-3 zeta/Bad binding, primary screen, biochemical, TR-FRET, bovine 14-3-3 zeta. inhibition, % at 21.7 µM. 0.71% of 220,000 active. 14-3-3 protein zeta/delta (Bos taurus), P63103. TR-FRET 14-3-3zeta/Dy647-pBad peptide displacement, 1 h;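 active = inhibition above about 70%, limit read from the data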;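 also: 0% = full 14-3-3 plus peptide FRET controls and 100% = background without 14-3-3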
p47phox inh: p47phox/p22phox peptide binding inhibitors, primary screen, biochemical, uHTS, NADPH oxidase regulatory subunit; inhibition, % at 24.7 µM; 0.53% of 220,000 active; fluorescence polarization, 2 h;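 also: 0% = p47phox with labelled peptide and 100% = labelled peptide alone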
UBC9 SUMO inh: inhibitors of in vitro SUMOylation cascade, primary screen, biochemical, HTRF, uHTS; HTRF SUMOylation assay, SAE1/SAE2 + UBC9; inhibition, % at 35 µM; 0.36% of 290,000 active; AID 2006, 2009; in the data active = inhibition above about 50%, passing the limit was not always enough
p97 ATPase inh: inhibitors of human p97 ATPase, primary screen, biochemical | Transitional endoplasmic reticulum ATPase (Homo sapiens), P55072 | inhibition, % at 8 µM | AID 1481, 2009 | recombinant p97 ATPase, Kinase-Glo ATP luminescence, 3 h | 0.42% of 220,000 active; in the data active = inhibition above about 15%;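 also: 0% = DMSO vehicle and 100% = wells lacking enzyme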
An asterisk follows results filed as active; ? = inconclusive; · = no result shown; [ ] = remark or other dose. Rows were chosen to be rich in hits. Some 1.6% of all compounds tested hit in one or more screens of this group.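 The calls were made as follows, unless noted: active = inhibition above about 30% (limit read from the data); inactive = the rest.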

SMILES	eIF4E 4G PPI	TbMetRS inhib	14-3-3 Bad PPI	p47phox inh	UBC9 SUMO inh	p97 ATPase inh
Cc1cc(C)cc(Oc2ccccc2CO)c1	4	·	-4	33*	-4	0
Cc1sc(NC(=O)c2ccco2)c(CN2CCCCC2)c1C	3	0	-6	-17	1	3
C=CCc1ccc(OCC(O)CN2CCN(c3ccccc3)CC2)c(OC)c1 (centres undefined)	·	-1	·	·	13	·
COc1ccc(NC(=O)/C(Cl)=C(/Cl)S(=O)Cc2ccccc2Cl)cn1 (centres undefined)	-4	·	20	5	10	15*
Cc1ccc(C(=O)N[C@@H](Cc2ccccc2)C(=O)N2CCC3(CC2)NCCc2[nH]cnc23)cc1C	·	0	·	·	·	·
Nc1nc2ccc(Cl)cc2cc1C(=O)NCCc1c[nH]c2ccccc12	·	1	·	·	·	·
CCN(CC(=O)NC1CCS(=O)(=O)C1)S(=O)(=O)c1cccc(C(C)=O)c1 (centres undefined)	-1	0	0	43*	-3	1
C1=CC2CC1CC2CN1CCN(c2ccccc2)CC1 (centres undefined)	0	0	75*	-22	28	4
COc1ccc(NC(=O)c2cc(C3CCCCN3S(=O)(=O)Cc3ccccc3)on2)cn1 (centres undefined)	·	0	·	·	·	·
CN(N=Nc1nc[nH]c1C(=O)NN)C1CCCCC1	·	0	·	·	·	·
O=C(c1cccc(N2C(=O)C3C4C=CC(C4)C3C2=O)c1)N1CCCCCC1 (centres undefined)	2	-1	77*	3	12	-1
Cc1ccc(S(=O)(=O)NCC(=O)N(CC(=O)NCC2CCCO2)C2CCCC2)cc1 (centres undefined)	91*[fluorescence artefact?]	-1	45	-9	-6	1
Nn1c(SCc2nc3ccccn3c2Br)nnc1-c1cccnc1	2	-2	-9	57*	12	3
COc1cccc(NC(=O)Nc2nnc(-c3ccccc3SCc3ccccc3)s2)c1	-4	-2	-6	-16	55*	-3
CC1(C)CCCN(C(=O)c2ccc3c(c2NCCO)C(=O)c2ccccc2C3=O)C1	6	0	81*[fluorescence artefact?]	1	-8	-5
CN1CCc2nc(SCC(=O)Nc3ccc(F)cc3)c(C#N)cc2C1	2	·	3	37*	13	4
CSCC[C@@H](CO)NC(=O)[C@H]1O[C@@H](n2ccc(N)nc2=O)[C@H](O)[C@@H]1O	·	0	·	·	·	·
c1ccc2c(c1)CSc1ccccc1N2	·	1	·	·	·	·
COc1cc(CN2CCCN(C)CC2)cc([N+](=O)[O-])c1O	·	0	·	·	0	·
COc1cccc(CN2CCNC(=O)C2CC(=O)NCCCC2CCCC2)c1OC (centres undefined)	·	0	·	·	0	·
O=C(Nc1ccc2oc(-c3cccnc3)nc2c1)c1ccc2c(c1)OCCO2	10	-1	81*	-11	24	2
COc1ccccc1NC(=O)Cn1c(O)c(N=NC(=O)c2ccccc2O)c2ccccc21	25	1	79*	30	·	2
COc1ccc(C/C(N)=N/OC(=O)Cc2ccccc2)cc1OC	-9	0	1	115*	18	6
COc1ccc(-c2ccnc3c(C#N)cnn23)cc1	8	-1	3	-2	?	3
COCCNC(=O)C1(C)CCCN(C(=O)c2ccc(C)c(F)c2)C1 (centres undefined)	·	0	·	·	·	·
SMILES	eIF4E 4G PPI	TbMetRS inhib	14-3-3 Bad PPI	p47phox inh	UBC9 SUMO inh	p97 ATPase inh
C=CCN1C(C(=O)c2ccccc2)=C(OC(=O)COc2ccccc2)c2ccccc2S1(=O)=O	24	0	77*	-13	-18	-2
Cc1cc(C)c2c(=O)[nH]c(SCC(=O)c3ccc(F)c(C)c3)nc2n1	15	0	46	38*	21	7
CO[C@@]1(NC(=O)Cc2cccs2)C(=O)N2C(C(=O)O)=C(COC(N)=O)CS[C@@H]21	6	-1	73*	-11	22	5
CCOc1ccc(-c2cc(C(=O)NC3CCCCC3)[nH]n2)c(C)c1	·	1	·	·	·	·
FC(F)(F)c1ccc(/C=N/n2c(C3CCCCC3)n[nH]c2=S)cc1	·	-1	·	·	-6	·
Cc1ccc(C2CC2C(=O)NNC(=S)Nc2cccc(C)c2)cc1 (centres undefined)	1	0	-7	-2	-153	-2
O=C(O)c1cc(-c2ccc(/C=C3/SC(=S)N(Cc4ccccc4)C3=O)o2)ccc1Cl	62*	0	100*	-40	46	4
Nc1c(C(=O)O)sc2nc(-c3ccccc3)cc(-c3ccc(F)cc3)c12	8	-1	-1	-22	28	12
CN(CC(=O)Nc1ccccc1Cl)C(=O)CCSc1ccc(F)cc1	·	0	·	·	·	·
COCCN1CC(=O)N2C(c3cccc(C)c3)c3[nH]c4ccccc4c3C[C@H]2C1=O (some centres undefined)	·	4	·	·	-13	·
CSc1nc2ccc3nc(NC(=O)c4cccs4)sc3c2s1	-110	-1	73*[fluorescence artefact?]	-20	-2	4
O=S1(=O)CC(N2CC=CC2)CN1Cc1ccc(F)cc1 (centres undefined)	·	-2	·	·	·	·
CCCCN(C)C(=S)Nc1ccsc1C(=O)OC	-1	0	-5	45*	9	-1
COC(=O)[C@@]12C[C@@H](CC(=O)N3CCC(c4ccccc4)CC3)C(=O)N(Cc3cccc4ccccc34)C1=CCC(C)(C)C2	·	-1	·	·	·	·
CC1CCN(Cc2c(C(=O)N/N=C/c3cc(Br)ccc3O)nnn2-c2nonc2N)CC1	·	0	·	·	76*	·
CCc1ccc2nc(NC(=O)c3ccc4c(=O)[nH]c(CN5CCOCC5)nc4c3)sc2c1	-36	·	94*[fluorescence artefact?]	0	·	3
COC(CNS(=O)(=O)c1ccc(S(=O)(=O)NC2CC2)cc1)OC	·	-1	·	·	-11	·
FC(F)(F)c1ccccc1NC(=S)Nc1cccc2cnccc12	0	-1	-12	1	95	5

Screening results: PubChem, several laboratories
